Measurements of several laboratories.
Protocols differ between the studies behind these lines.
Cell line: PC-3
Observed: cell growth or viability

SMILES | technique | time | IC50 [µM]
O=[N+]([O-])c1ccc(NCCCCN=C=S)c2nonc12 | MTT | 24 h | 3.3
N=c1c2c(-c3ccccc3)c(-c3ccccc3)n(Cc3ccccc3)c2ncn1[C@H]1CC[C@H](O)CC1 | CCK-8 |  | 10.8
COc1cc(C(=O)c2nc(-c3ccc4ccccc4c3)c[nH]2)cc(OC)c1OC | MTS | 72 h | 0.388
CC[C@@]1(O)C(=O)OCc2c1cc1n(c2=O)Cc2cc3ccccc3nc2-1 | SRB | 48 h | 0.15
COc1cc(C(=O)c2nc(-c3cccc4[nH]ccc34)c(Br)[nH]2)cc(OC)c1OC | MTS | 72 h | > 1
O=C1CCc2cc(-c3cccc(OC(=O)[C@H]4[C@H](c5ccccc5)[C@@H](C(=O)O)[C@H]4c4ccccc4)c3)ccc2N1 | MTT |  | 13.1
O=C1CCP(=[Se])(c2ccccc2)CC1 | MTT | 72 h | > 100
C[S+]([O-])CCCCN=C=S (stereo not drawn) | MTT | 24 h | 33.5
S=P1(C2CCCCC2)CCCCC1 | MTT | 72 h | > 100
O=C(O)C1C(c2ccccc2)C(C(=O)Oc2cc(-c3ccc4c(c3)OCO4)ccc2-c2cncnc2)C1c1ccccc1 (stereo not drawn) | MTT |  | 17.8
COc1cc(C(=O)c2nc(-c3c[nH]c4cccc(C)c34)c[nH]2)cc(OC)c1OC | MTS | 72 h | 0.466
O=C1CCP(=S)(c2ccccc2)CC1 | MTT | 72 h | 6
